ChEMBL document CHEMBL4425135, “Novel C-Ring-Hydroxy-Substituted Controlled Deactivation Cannabinergic Analogues” (J Med Chem, 2016)
The source made the active and inactive calls. The calls are words filed in the database; no cut-off is given here.

Assays:
Cannabinoid receptor 2 [1] = target: T1, Cannabinoid receptor 2 (Mus musculus, UniProt P47936); test: Displacement of [3H]CP55940 from mouse CB2 receptor expressed in HEK293 cell membranes by scintillation counting method
How it was run: (§1)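 Competition binding against [3H]CP-55,940 using rat brain membranes (CB1) or membranes of HEK293 cells expressing mouse or human CB2. IC50 from nonlinear regression, converted to Ki. Each experiment run in triplicate; Ki is the mean of three independent experiments.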

Cannabinoid receptor 1 [2] = target: T2, Cannabinoid receptor 1 (Rattus norvegicus, UniProt P20272); test: Displacement of [3H]CP55940 from CB1 receptor in rat brain membranes by scintillation counting method; type: cell membranes; how it was run: as §1
T2 sequence (P20272 whole entry): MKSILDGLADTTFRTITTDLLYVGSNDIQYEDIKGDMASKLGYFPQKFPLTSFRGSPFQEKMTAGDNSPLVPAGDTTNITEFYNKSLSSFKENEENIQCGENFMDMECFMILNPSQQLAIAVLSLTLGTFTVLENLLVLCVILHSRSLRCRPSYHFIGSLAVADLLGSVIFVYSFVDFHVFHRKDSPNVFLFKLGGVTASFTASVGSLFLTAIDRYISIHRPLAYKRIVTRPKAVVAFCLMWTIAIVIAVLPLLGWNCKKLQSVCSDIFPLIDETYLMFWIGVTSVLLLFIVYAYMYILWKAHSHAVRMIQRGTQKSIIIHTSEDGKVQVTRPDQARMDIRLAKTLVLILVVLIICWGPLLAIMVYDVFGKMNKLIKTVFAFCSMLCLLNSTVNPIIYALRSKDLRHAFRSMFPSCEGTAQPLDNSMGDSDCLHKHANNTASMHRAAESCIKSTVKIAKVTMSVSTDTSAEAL

[3] = Half life in rat plasma assessed as esterase-mediated compound hydrolysis at 200 uM by HPLC method; type: ADME, cell-free
How it was run: (§2)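 Compound diluted to 200 μM in mouse or rat plasma and shaken at 37 °C, 100 rpm. Samples taken at timed points, diluted 1:4 in acetonitrile and centrifuged. Supernatant analysed by reversed-phase C18 HPLC, acetonitrile/acidified water gradient, UV detection. 4-Nitrophenyl butyrate run as control in each experiment. Half-life from exponential decay fit.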

Rattus norvegicus [4] = test: Hypothermic activity in Sprague-Dawley rat assessed as time required for decrease in rectal body temperature at 0.1 to 3 mg/kg, sc; type: functional
How it was run: (§3)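 Female Sprague-Dawley rats, 250–350 g, n = 6/group, retested with ≥5 days between sessions. Dosed sc (1.0 mL/kg) in 20% ethanol/20% alkamuls/60% saline diluted with saline. Rectal thermistor at 6 cm depth. Two baselines 15 min apart, then readings every 30 min for 3 h and hourly to 6 h. Change taken from mean baseline.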

Rattus norvegicus [5] = test: Hypothermic activity in Sprague-Dawley rat assessed as decrease in rectal body temperature at 3 mg/kg, sc measured over 6 hrs; type: functional; how it was run: as §3
Rattus norvegicus [6] = test: Hypothermic activity in sc dosed Sprague-Dawley rat assessed as decrease in rectal body temperature measured over 6 hrs; type: functional; how it was run: as §3
[7] = target: Cannabinoid receptor 1 (Rattus norvegicus) (UniProt P20272); test: Agonist activity at rat CB1 receptor expressed in HEK293 cells assessed as decrease in forskolin-stimulated cAMP levels at 500 nM after 30 mins relative to CP-55940; type: functional, cell-based
Chain of Cannabinoid receptor 1 (Rattus norvegicus) (P20272 whole entry): as above

Cannabinoid receptor 1 [8] = target: T2, Cannabinoid receptor 1; test: Agonist activity at rat CB1 receptor expressed in HEK293 cells assessed as decrease in forskolin-stimulated cAMP levels after 30 mins; type: functional, cell-based
How it was run: (§4)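 Stably transfected HEK293 cells harvested with Versene, washed in HBSS, resuspended in stimulation buffer. Cells exposed to graded compound concentrations in buffer containing forskolin (2 μM final), 30 min at room temperature. cAMP read by TR-FRET (Eu-cAMP tracer plus ULight anti-cAMP antibody, 60 min room temperature). EC50 from nonlinear regression.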

Cannabinoid receptor 2 [9] = target: T3, Cannabinoid receptor 2 (Homo sapiens, UniProt P34972); test: Agonist activity at human CB2 receptor expressed in HEK293 cells assessed as decrease in forskolin-stimulated cAMP levels after 30 mins; type: functional, cell-based; how it was run: as §4
T3 sequence (P34972 whole entry): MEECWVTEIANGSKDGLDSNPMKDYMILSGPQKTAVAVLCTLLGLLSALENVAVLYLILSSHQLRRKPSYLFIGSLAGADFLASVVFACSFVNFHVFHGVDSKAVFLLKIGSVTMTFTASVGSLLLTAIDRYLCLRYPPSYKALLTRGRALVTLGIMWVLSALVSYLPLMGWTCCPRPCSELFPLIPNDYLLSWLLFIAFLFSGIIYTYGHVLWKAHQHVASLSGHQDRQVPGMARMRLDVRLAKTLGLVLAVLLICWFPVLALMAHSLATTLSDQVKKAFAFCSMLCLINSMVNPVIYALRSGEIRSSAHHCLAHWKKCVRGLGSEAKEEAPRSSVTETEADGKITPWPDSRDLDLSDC

Cannabinoid receptor 2 [10] = target: T3, Cannabinoid receptor 2; test: Agonist activity at human CB2 receptor expressed in HEK293 cells assessed as decrease in forskolin-stimulated cAMP levels at 500 nM after 30 mins relative to CP-55940; type: functional, cell-based
[11] = Half life in mouse plasma assessed as esterase-mediated compound hydrolysis at 200 uM by HPLC method; type: ADME, cell-free; how it was run: as §2
Cannabinoid receptor 2 [12] = target: T3, Cannabinoid receptor 2; test: Displacement of [3H]CP55940 from human CB2 receptor expressed in HEK293 cell membranes by scintillation counting method; how it was run: as §1
Rattus norvegicus [13] = test: Hypothermic activity in Sprague-Dawley rat assessed as time required for decrease in rectal body temperature at 0.01 to 1 mg/kg, sc; type: functional; how it was run: as §3
Mus musculus [14] = test: Analgesic activity in CD1 mouse assessed as increase in tail flick latency at 1 mg/kg, ip measured at 60 mins relative to control; type: functional
How it was run: (§5)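 Male CD-1 mice, 30–35 g, n = 6, each used once, habituated over three mock sessions at 38 °C. Tail-flick latency in a 52 °C water bath at baseline, then 20, 60, 180 and 360 min after ip dosing (10 mL/kg). Vehicle 2% DMSO/4% Tween-80/4% propylene glycol with saline, freshly prepared. Scored as %MPE.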

Squirrel monkey [15] = test: Induction of CB1-related discriminative stimulus effect in squirrel monkey at 0.001 mg/kg, im after 1 hr; type: functional, organism-based; settings: Saimiri sciureus
How it was run: (§6)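 Squirrel monkeys trained on two levers to discriminate 0.01 mg/kg im CB1 agonist from vehicle. After im test dosing, sequential sessions began at 15, 30, 60, 120, 240, 480 and 960 min, with some groups also tested at 36 and 48 h. Measured percent responding on the agonist lever (≥90% counted as full substitution) and overall response rate.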

Squirrel monkey [16] = test: Induction of CB1-related discriminative stimulus effect in squirrel monkey at 0.001 mg/kg, im after 4 to 16 hrs; type: functional, organism-based; settings: Saimiri sciureus; how it was run: as §6
Rattus norvegicus [17] = test: Hypothermic activity in Sprague-Dawley rat assessed as decrease in rectal body temperature at 0.1 mg/kg, sc measured over 6 hrs; type: functional; how it was run: as §3
Mus musculus [18] = test: Analgesic activity in CD1 mouse assessed as increase in tail flick latency at 1 mg/kg, ip measured at 180 mins relative to control; type: functional; how it was run: as §5
Squirrel monkey [19] = test: Effect on response rate in squirrel monkey at 0.001 mg/kg, im; type: functional, organism-based; settings: Saimiri sciureus; how it was run: as §6
Squirrel monkey [20] = test: Induction of CB1-related discriminative stimulus effect in squirrel monkey assessed as time required for 50% loss of full effect at 0.001 mg/kg, im; type: functional, organism-based; settings: Saimiri sciureus; how it was run: as §6
Mus musculus [21] = test: Analgesic activity in CD1 mouse assessed as increase in tail flick latency at 1 mg/kg, ip measured at 360 mins relative to control; type: functional; how it was run: as §5
Rattus norvegicus [22] = test: Hypothermic activity in Sprague-Dawley rat assessed as decrease in rectal body temperature at 0.1 mg/kg, sc after 6 hrs; type: functional, organism-based; how it was run: as §3
Rattus norvegicus [23] = test: Hypothermic activity in Sprague-Dawley rat assessed as decrease in rectal body temperature at 1 mg/kg, sc measured over 6 hrs; type: functional; how it was run: as §3
Mus musculus [24] = test: Analgesic activity in CD1 mouse assessed as increase in tail flick latency at 1 mg/kg, ip measured at 20 mins relative to control; type: functional; how it was run: as §5
Squirrel monkey [25] = test: Induction of CB1-related discriminative stimulus effect in squirrel monkey at 0.003 mg/kg, im measured after 24 hrs; type: functional, organism-based; settings: Saimiri sciureus
Squirrel monkey [26] = test: Induction of CB1-related discriminative stimulus effect in squirrel monkey at 0.003 mg/kg, im measured within 15 mins; type: functional, organism-based; settings: Saimiri sciureus; how it was run: as §6
Cannabinoid receptor 1 [27] = target: T2, Cannabinoid receptor 1; test: Binding affinity to rat CB1 receptor
How it was run: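 Competition displacement of [3H]CP-55,940 from rat brain membranes (CB1 source). IC50 from nonlinear regression of competition curves, converted to Ki. Each experiment run in triplicate; Ki is the mean of three independent experiments.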

Squirrel monkey [28] = test: Induction of CB1-related discriminative stimulus effect in squirrel monkey assessed as time required for 50% loss of full effect at 0.003 mg/kg, im; type: functional, organism-based; settings: Saimiri sciureus; how it was run: as §6
Squirrel monkey [29] = test: Effect on response rate in squirrel monkey at 0.003 mg/kg, im; type: functional, organism-based; settings: Saimiri sciureus; how it was run: as §6
Squirrel monkey [30] = test: Induction of CB1-related discriminative stimulus effect in squirrel monkey at 0.003 mg/kg, im measured at 36 hrs; type: functional, organism-based; settings: Saimiri sciureus; how it was run: as §6
Cannabinoid receptor 2 [31] = target: T1, Cannabinoid receptor 2; test: Binding affinity to mouse CB2 receptor; how it was run: as §1
Rattus norvegicus [32] = test: Hypothermic activity in Sprague-Dawley rat assessed as time required for decrease in rectal body temperature at 0.03 to 3 mg/kg, sc; type: functional; how it was run: as §3

T1 sequence (P47936 whole entry): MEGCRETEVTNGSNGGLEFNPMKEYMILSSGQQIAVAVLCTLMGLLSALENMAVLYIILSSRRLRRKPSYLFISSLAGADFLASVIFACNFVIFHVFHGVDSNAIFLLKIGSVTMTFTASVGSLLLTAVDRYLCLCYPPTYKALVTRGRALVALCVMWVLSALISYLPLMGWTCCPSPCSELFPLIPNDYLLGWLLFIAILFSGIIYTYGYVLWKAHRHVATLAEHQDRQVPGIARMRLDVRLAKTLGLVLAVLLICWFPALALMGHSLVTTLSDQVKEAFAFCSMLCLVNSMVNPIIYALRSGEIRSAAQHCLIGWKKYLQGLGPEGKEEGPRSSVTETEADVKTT

CC1(C)Oc2cc(CC(=O)O)cc(O)c2[C@@H]2C[C@H](O)CC[C@H]21
Ki (Cannabinoid receptor 2 [1]): > 10000 nM
Ki (Cannabinoid receptor 1 [2]): > 10000 nM

CC(C)(C(=O)O)c1cc(O)c2c(c1)OC(C)(C)[C@@H]1CC[C@@H](CO)C[C@@H]21
Ki (Cannabinoid receptor 2 [1]): > 10000 nM
Ki (Cannabinoid receptor 1 [2]): > 10000 nM

CCCCOC(=O)C(C)(C)c1cc(O)c2c(c1)OC(C)(C)[C@@H]1CC[C@@H](O)C[C@@H]21
t1/2 [3]: 10.2 min
Time (Rattus norvegicus [4]): 1 to 3 h
T (Rattus norvegicus [5]): 4.7 - 7.2 °C
Activity (Rattus norvegicus [6]): Dose-dependent effect
ED50 (Rattus norvegicus [6]): 0.74 mg/kg
Emax [7]: 85%
EC50 (Cannabinoid receptor 1 [8]): 8.6 nM
EC50 (Cannabinoid receptor 2 [9]): 9 nM
Emax (Cannabinoid receptor 2 [10]): 85%
t1/2 [11]: 2.7 min

CCCCOC(=O)Cc1cc(O)c2c(c1)OC(C)(C)[C@@H]1CC[C@@H](O)C[C@@H]21
Ki (Cannabinoid receptor 2 [12]): 432 nM
Ki (Cannabinoid receptor 2 [1]): 317 nM
Ki (Cannabinoid receptor 1 [2]): 238 nM

CCCCOC(=O)C(C)(C)c1cc(O)c2c(c1)OC(C)(C)[C@@H]1CC[C@H](O)C[C@@H]21
t1/2 [3]: 5.6 min
t1/2 [11]: 2.8 min

CCCCOC(=O)Cc1cc(O)c2c(c1)OC(C)(C)[C@@H]1CC[C@H](O)C[C@@H]21
Ki (Cannabinoid receptor 2 [12]): 733 nM
Ki (Cannabinoid receptor 2 [1]): 654 nM
Ki (Cannabinoid receptor 1 [2]): 750 nM

CCCCOC(=O)C(C)(C)c1cc(O)c2c(c1)OC(C)(C)[C@@H]1CC[C@@H](CO)C[C@@H]21
Time (Rattus norvegicus [13]): 1 to 3 h
t1/2 [3]: 39.2 min
MPE (Mus musculus [14]): 96%
Activity (Squirrel monkey [15]): Active
Activity (Squirrel monkey [16]): inactive
T (Rattus norvegicus [17]): >4 °C
MPE (Mus musculus [18]): 97%
Activity (Squirrel monkey [19]): inactive
Activity (Rattus norvegicus [6]): Dose-dependent effect
ED50 (Rattus norvegicus [6]): 0.04 mg/kg
Emax [7]: 87%
Ki (Cannabinoid receptor 2 [12]): 3.1 nM
T1/2 (Squirrel monkey [20]): 48 min
MPE (Mus musculus [21]): 58%
Activity (Rattus norvegicus [22]): inactive
EC50 (Cannabinoid receptor 1 [8]): 2.5 nM
Ki (Cannabinoid receptor 2 [1]): 0.1 nM
EC50 (Cannabinoid receptor 2 [9]): 0.3 nM
Emax (Cannabinoid receptor 2 [10]): 82%
T (Rattus norvegicus [23]): 4.7 - 7.2 °C
t1/2 [11]: 3.1 min
MPE (Mus musculus [24]): 94%
Ki (Cannabinoid receptor 1 [2]): 2.4 nM

CCCCCCC(C)(C)c1cc(O)c2c(c1)OC(C)(C)[C@@H]1CC=C(CO)C[C@@H]21
Time (Rattus norvegicus [13]): 1 to 3 h
Activity (Squirrel monkey [25]): Active
Activity (Squirrel monkey [26]): Active
ED50 (Rattus norvegicus [6]): 0.04 mg/kg
Ki (Cannabinoid receptor 1 [27]): 0.7 nM
T1/2 (Squirrel monkey [28]): 66 min
Activity (Squirrel monkey [29]): inactive
Activity (Squirrel monkey [30]): inactive
Ki (Cannabinoid receptor 2 [31]): 0.2 nM

CC1(C)Oc2cc(CC(=O)O)cc(O)c2[C@@H]2C[C@@H](O)CC[C@H]21
Ki (Cannabinoid receptor 2 [1]): > 10000 nM
Ki (Cannabinoid receptor 1 [2]): > 10000 nM

CC(C)(C(=O)O)c1cc(O)c2c(c1)OC(C)(C)[C@@H]1CC[C@@H](O)C[C@@H]21
Ki (Cannabinoid receptor 2 [1]): > 10000 nM
Ki (Cannabinoid receptor 1 [2]): > 10000 nM

CC(C)(C(=O)O)c1cc(O)c2c(c1)OC(C)(C)[C@@H]1CC=C(CO)C[C@@H]21
Ki (Cannabinoid receptor 2 [1]): > 10000 nM
Ki (Cannabinoid receptor 1 [2]): > 10000 nM

CC(C)(C(=O)O)c1cc(O)c2c(c1)OC(C)(C)[C@@H]1CC[C@H](O)C[C@@H]21
Ki (Cannabinoid receptor 2 [1]): > 10000 nM
Ki (Cannabinoid receptor 1 [2]): > 10000 nM

CCCCOC(=O)C(C)(C)c1cc(O)c2c(c1)OC(C)(C)[C@@H]1CC=C(CO)C[C@@H]21
t1/2 [3]: 39.1 min
T (Rattus norvegicus [17]): >4 °C
T (Rattus norvegicus [5]): 4.7 - 7.2 °C
Activity (Rattus norvegicus [6]): Dose-dependent effect
ED50 (Rattus norvegicus [6]): 0.04 mg/kg
Emax [7]: 89%
Time (Rattus norvegicus [32]): 1 to 3 h
Activity (Rattus norvegicus [22]): inactive
EC50 (Cannabinoid receptor 1 [8]): 4.6 nM
EC50 (Cannabinoid receptor 2 [9]): 5.7 nM
Emax (Cannabinoid receptor 2 [10]): 83%
t1/2 [11]: 5 min
